Source: publication PMC6555264 (Infection and Drug Resistance, 2019)
“And” between values parts separate entries of the source, which are not always exact repeats. Identical values can stand only once.

Experiments:
[1] = system: B. mallei; format: cell-based, Burkholderia mallei
[2] = system: panel of MDR Gram-negative pathogenic bacterial strains; test: Broth dilution MIC, whole panel; format: cell-based; conditions: for fold reduction of MIC in the presence of AR-12: certain polymyxin-resistant Gram-negative bacterial strains
In short: (§1)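 Colonies from Mueller-Hinton II agar (37°C, overnight) were suspended in PBS, sized by OD600 and diluted in CAMHB, giving a final inoculum of 5×10^5 CFU/ml. Single-drug MICs: 96-well round-bottom plates, static 37°C for 18–24 h, growth scored visually. Checkerboard: twofold polymyxin B or colistin (0.13–64 or 128 μg/ml) against twofold test compound (1–64 or 128 μg/ml; DMSO stock), incubated 16–20 h.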

[3] = Maximum tolerated dose in mice; format: in vivo; conditions: p.o.
[4] = system: K. pneumoniae; test: Broth microdilution MIC, alone and with AR-12; format: cell-based, Klebsiella pneumoniae; conditions: for MIC: drug alone; for MIC (4 µg/ml AR-12): with 4 µg/ml AR-12
In short: as §1

[5] = system: A. baumannii; test: Broth microdilution MIC, alone and with AR-12; format: cell-based, Acinetobacter baumannii; conditions: for MIC: strain 34299 (JMI Laboratories), drug alone; for fold reduction of MIC in the presence of 4 μg/ml of AR-12: MDR A. baumannii (2 out of 4 strains tested); for MIC (4 µg/ml AR-12): strain 34299, with 4 µg/ml AR-12
In short: as §1

[6] = Pharmacokinetic study in mice, oral; format: in vivo, Balb/c mice
In short: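 Female Balb/c mice received a single oral dose of test compound at 80 mg/kg, formulated at 8 mg/mL in 10% Solutol HS 15. Plasma was sampled at 0, 0.5, 1, 2, 4, 8, 10 and 24 h, with 3 mice per time point. Drug levels were quantified by HPLC.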

[7] = system: A. baumannii strains and K. pneumoniae strains; test: Dansyl polymyxin permeability assay; format: cell-based; conditions: increasing concentrations of AR-12; depending on the strain; DP 0.6 μM
In short: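 Log-phase cells (overnight culture subcultured 1:100 for 2–3 h) were pelleted at 0.5 OD-equivalent and resuspended in 1 ml of 5 mM HEPES at room temperature. Fluorescence was read at room temperature (ex 320, em 500 nm), with cell-free wells subtracted. Two or more repeats.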

[8] = system: Enterobacter cloacae; format: cell-based
[9] = system: Serratia marcescens; format: cell-based
[10] = system: MDR clinical isolate of N. gonorrhoeae; conditions: cited from earlier work
[11] = system: Francisella tularensis and F. novicida in THP-1 macrophages; conditions: cited from earlier work
[12] = system: Providencia stuartii; format: cell-based
[13] = system: Proteus mirabilis; format: cell-based
[14] = system: cyclooxygenase 2 (COX-2); conditions: eukaryotic host; cited from earlier work
[15] = system: A. baumannii and K. pneumoniae strains; test: N-phenyl-1-naphthylamine; format: cell-based; conditions: AR-12 4 μg/ml and 8 μg/ml
In short: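 Cell suspensions were prepared as for the dansyl polymyxin assay (log phase, in 5 mM HEPES). Cells were added at 1:4 to a HEPES/NPN/test compound mix, in triplicate. Fluorescence was read at room temperature (ex 355, em 405 nm), with cell-free wells subtracted. Two or more independent repeats.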

[16] = system: ampicillin and kanamycin-resistant E. coli strain; conditions: laboratory-generated ampicillin and kanamycin-resistant E. coli; cited from earlier work
[17] = system: B. pseudomallei; format: cell-based, Burkholderia pseudomallei
[18] = system: Francisella strains; conditions: cited from earlier work
[19] = Protein binding in mice; format: in vitro ADME
[20] = system: A. baumannii; test: Bacterial growth assay; format: cell-based, Acinetobacter baumannii
In short: (§2)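 Cultures were grown overnight (~16 h) in CAMHB at 37°C with shaking, then subcultured 1:100 for 2–3 h to log phase. 5×10^5 CFU/ml were dispensed into CAMHB wells holding preset drug concentrations, in triplicate. Plates were shaken at 37°C, with OD600 read automatically every 15 min for 24 h. Two or more independent repeats.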

[21] = system: K. pneumoniae; test: Bacterial growth assay; format: cell-based, Klebsiella pneumoniae
In short: as §2

[22] = strain 30835 (JMI Laboratories)

Compound	MIC [1] [µg/mL]	MIC ([4]; strain 0010 (CDC)) [µg/mL]	MIC ([4]; strain 101434 (USAMRIID)) [µg/mL]	MIC ([4]; strain 101522 (USAMRIID)) [µg/mL]	MIC ([4]; strain 101783 (USAMRIID)) [µg/mL]	MIC [5] [µg/mL]	MIC [9] [µg/mL]	MIC [12] [µg/mL]	MIC [13] [µg/mL]	MIC [17] [µg/mL]	fold reduction of MIC in the presence of AR-12 [2]	MIC (4 µg/ml AR-12) ([4]; strain 0010) [µg/mL]	MIC [4, 22] [µg/mL]	MIC (4 µg/ml AR-12) ([4]; strain 30835) [µg/mL]	MIC (4 µg/ml AR-12) ([4]; strain 101434) [µg/mL]	MIC (4 µg/ml AR-12) ([4]; strain 101783) [µg/mL]	fold reduction of MIC in the presence of 4 μg/ml of AR-12 [5]	MIC (4 µg/ml AR-12) [5] [µg/mL]	MIC (4 µg/ml AR-12) [9]	MIC (4 µg/ml AR-12) [12] [µg/mL]	further results
NCC(=O)Nc1ccc(-n2nc(C(F)(F)F)cc2-c2ccc3c(ccc4ccccc43)c2)cc1 [AR-12]	>128	>64	>64	>64	>64	>128	>64	>64	>64	>128	–	–	–	–	–	–	–	–	–	–	lowest AR-12 concentration at which the potentiating activity was observed for majority of the MDR strains ([2]; combination with polymyxin B or colistin): 4 µg/mL; MIC of AR-12 alone ([2]; panel of MDR pathogens, tested upto 64 µg/ml): > 64 µg/mL; maximum tolerated dose [3]: 100 mg/kg; bioavailability [6]: poor; AUC (0–24 hrs) ([6]; 80 mg/kg, p.o., q.d.): 41.4 µg·h/mL; Cmax ([6]; 80 mg/kg, p.o., q.d.): 2.1 µg/mL; Tmax ([6]; 80 mg/kg, p.o., q.d.): 10 h; plasma levels sustained over a 24 hrs period ([6]; 80 mg/kg, p.o., q.d.): 1.5–2.1 μg/mL and ~ 2 μg/mL; enhancement of dansyl polymyxin B (DP) fluorescence [7]: 25–50 fold; MIC [8]: >64 µg/mL; bacterial proliferation [10]: reduced the proliferation; intracellular survival of bacteria in macrophages [11]: inhibit the intracellular survival; COX-2 inhibitory activities [14]: devoid of cyclooxygenase 2 (COX-2) inhibitory activities; effect on NPN fluorescence (outer membrane permeability) [15]: increased the fluorescence of NPN; bacterial growth [16]: significantly inhibited the growth; direct antibacterial activity [18]: did not have any direct antibacterial activity; protein bound [19]: 99%
colistin	–	8	>64	>64	>64	>64	>64	>64	>64	–	4–60 fold	8	>64	16	16	1	4–16 fold	4	>64 µg/mL	>64	colistin concentration giving growth inhibition ([20]; MDR A. baumannii 34299, colistin alone): > 32 µg/mL; colistin concentration giving growth inhibition ([20]; MDR A. baumannii 34299, in the presence of 4 μg/ml AR-12): 1 µg/mL; colistin concentration giving growth inhibition ([20]; polymyxin sensitive ATCC A. baumannii 19606, colistin alone): 0.5 µg/mL; colistin concentration giving growth inhibition ([20]; polymyxin sensitive ATCC A. baumannii 19606, in the presence of 4 μg/ml AR-12): 0.015 µg/mL; fold reduction of MIC in the presence of 4 μg/ml of AR-12 ([4]; MDR K. pneumoniae (polymyxin B 7 out of 7, colistin 5 out of 7 strains tested)): 4–60 fold; MIC (4 µg/ml AR-12) ([4]; strain 101522): 8 µg/mL; MIC (4 µg/ml AR-12) [8]: 16 µg/mL; MIC (4 µg/ml AR-12) [13]: >64 µg/mL; colistin concentration giving growth inhibition ([21]; MDR K. pneumoniae 30835, colistin alone): 8 µg/mL; colistin concentration giving growth inhibition ([21]; MDR K. pneumoniae 30835, in the presence of 4 μg/ml AR-12): 1 µg/mL; colistin concentration giving growth inhibition ([21]; polymyxin sensitive ATCC K. pneumoniae 13833, colistin alone): 2 µg/mL; colistin concentration giving growth inhibition ([21]; polymyxin sensitive ATCC K. pneumoniae 13833, in the presence of 4 μg/ml AR-12): 0.125 µg/mL
polymyxin B	128	2	64	64	>64	16	>64	>64	>64	>128	4–60 fold	2	128	≤2	16	2	4–16 fold	≤2	>64 µg/mL and 64 µg/mL	>64	MIC (4 µg/ml AR-12) [1]: 128 µg/mL; MIC (4 µg/ml AR-12) [13]: 64 µg/mL and >64 µg/mL; MIC (4 µg/ml AR-12) [17]: >128 µg/mL
